Measured values from ChEMBL document CHEMBL3822416, “Design, Synthesis, and Structure-Activity Relationship Study of Novel Indole-2-carboxamide Derivatives as Anti-inflammatory Agents for the Treatment of Sepsis” (J Med Chem, 2016).
Calls of active or inactive are those of the source. No cut-off for these calls is given here.

Columns and labels:
RAW264.7 [1] = experiment: Inhibition of LPS-induced IL6 production in mouse RAW264.7 cells at 10 uM preincubated for 30 mins prior to LPS challenge measured after 24 hrs by ELISA; assay type: functional
In short: (§1)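 RAW 264.7 cells (ATCC) were grown in DMEM with 10% FBS and penicillin/streptomycin at 37 °C, 5% CO2. Cells were seeded at 400,000/well and incubated for 24 h, pretreated with compound for 30 min, then given 0.5 µg/mL LPS for 24 h. Medium TNF-α or IL-6 was measured by ELISA and normalized to total protein of viable cell pellets.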

RAW264.7 [2] = experiment: Inhibition of LPS-induced TNF-alpha production in mouse RAW264.7 cells at 10 uM preincubated for 30 mins prior to LPS challenge measured after 24 hrs by ELISA; assay type: functional; in short: as §1
RAW264.7 [3] = experiment: Inhibition of LPS-induced IL6 production in mouse RAW264.7 cells preincubated for 30 mins prior to LPS challenge measured after 24 hrs by ELISA; assay type: functional, cell-based; conditions: Mus musculus, RAW264.7; read-out: IC50; in short: as §1
RAW264.7 [4] = experiment: Inhibition of LPS-induced TNF-alpha production in mouse RAW264.7 cells preincubated for 30 mins prior to LPS challenge measured after 24 hrs by ELISA; assay type: functional, cell-based; conditions: Mus musculus, RAW264.7; read-out: IC50; in short: as §1
Mus musculus [5] = experiment: Antiinflammatory activity in LPS-induced C57BL/6 mouse sepsis model assessed as inhibition of neutrophils infiltration in lung by measuring MPO activity at 10 mg/kg, iv administered 15 mins prior to LPS challenge measured after 6 hrs in presence of O-dianisidine dihydrochloride relative to control; assay type: functional, organism-based
In short: (§2)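 Mice were given 10 mg/kg iv 15 min before 20 mg/kg LPS or without LPS; saline served as control, and animals were killed 6 h later. Lung supernatants were incubated with 0.01% H2O2 and O-dianisidine dihydrochloride 0.167 mg/mL for 30 min, with absorbance change at 460 nm. One unit degrades 1 µmol peroxide/min at 37 °C; values are expressed as units/g lung.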

Mus musculus [6] = experiment: Decrease in MPO activity in C57BL/6 mouse lung at 10 mg/kg, iv after 6 hrs in presence of O-dianisidine dihydrochloride relative to control; assay type: ADME, organism-based; conditions: in vivo; in short: as §2
Mus musculus [7] = experiment: Antiinflammatory activity in LPS-induced C57BL/6 mouse sepsis model assessed as reduction in airspace inflammation in lung at 10 mg/kg, iv administered 15 mins prior to LPS challenge measured after 6 hrs by hematoxylin and eosin staining; assay type: functional, organism-based
In short: (§3)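 Male C57BL/6 mice (18-22 g), randomized into groups. Compound at 10 mg/kg was given by tail-vein injection 15 min before LPS 20 mg/kg; controls received saline. Animals were sacrificed 6 h after LPS. Lung was fixed in 4% paraformaldehyde, paraffin-embedded, cut at 5 µm and H&E stained. A pathologist, blinded, scored alveolar congestion, hemorrhage, neutrophil infiltration and alveolar wall thickness/hyaline membrane.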

Mus musculus [8] = experiment: Antiinflammatory activity in LPS-induced C57BL/6 mouse sepsis model assessed as decrease in pulmonary lobule structural changes at 10 mg/kg, iv administered 15 mins prior to LPS challenge measured after 6 hrs by hematoxylin and eosin staining; assay type: functional, organism-based; in short: as §3
Mus musculus [9] = experiment: Antiinflammatory activity in LPS-induced C57BL/6 mouse sepsis model assessed as inhibition of macrophage infiltration in lung at 10 mg/kg, iv administered 15 mins prior to LPS challenge measured after 6 hrs by F4/80 and hematoxylin-staining based microscopy; assay type: functional, organism-based
In short: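 C57BL/6 males were dosed with 10 mg/kg iv (tail vein) 15 min before 20 mg/kg LPS and sacrificed 6 h later. Paraffin lung sections had antigen retrieval by pressure cooker in 10 mM citrate pH 6.5, then H2O2, 5% BSA block, anti-F4/80 overnight at 4 °C, HRP secondary, DAB and hematoxylin counterstain. The % F4/80-positive cells was counted in 10 random 200× fields per section.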

Mus musculus [10] = experiment: Downregulation of TNF-alpha mRNA level in lung of LPS-induced C57BL/6 mouse sepsis model at 10 mg/kg, iv administered 15 mins prior to LPS challenge measured after 6 hrs by RT-qPCR analysis; assay type: functional, organism-based
In short: (§4)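 Male C57BL/6 mice were given 10 mg/kg by tail-vein injection 15 min before 20 mg/kg LPS and killed after 6 h; lungs were harvested. RNA was extracted with TRIZOL and quantified by real-time quantitative PCR as relative mRNA amount.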

Mus musculus [11] = experiment: Downregulation of IL-6 mRNA level in lung of LPS-induced C57BL/6 mouse sepsis model at 10 mg/kg, iv administered 15 mins prior to LPS challenge measured after 6 hrs by RT-qPCR analysis; assay type: functional, organism-based; in short: as §4
Mus musculus [12] = experiment: Downregulation of IL-12 mRNA level in lung of LPS-induced C57BL/6 mouse sepsis model at 10 mg/kg, iv administered 15 mins prior to LPS challenge measured after 6 hrs by RT-qPCR analysis; assay type: functional, organism-based; in short: as §4
Mus musculus [13] = experiment: Downregulation of IL-33 mRNA level in lung of LPS-induced C57BL/6 mouse sepsis model at 10 mg/kg, iv administered 15 mins prior to LPS challenge measured after 6 hrs by RT-qPCR analysis; assay type: functional, organism-based; in short: as §4
Mus musculus [14] = experiment: Downregulation of IL-1beta mRNA level in lung of LPS-induced C57BL/6 mouse sepsis model at 10 mg/kg, iv administered 15 mins prior to LPS challenge measured after 6 hrs by RT-qPCR analysis; assay type: functional, organism-based; in short: as §4
Mus musculus [15] = experiment: Downregulation of COX2 mRNA level in lung of LPS-induced C57BL/6 mouse sepsis model at 10 mg/kg, iv administered 15 mins prior to LPS challenge measured after 6 hrs by RT-qPCR analysis; assay type: functional, organism-based; in short: as §4

| SMILES | inhibition at 10 µM (RAW264.7 [1]) | inhibition at 10 µM (RAW264.7 [2]) | inhibition (RAW264.7 [2]) | also measured |
| --- | --- | --- | --- | --- |
| Cc1ccc(C)c(COc2ccc(NC(=O)c3cc4cc([N+](=O)[O-])ccc4[nH]3)cc2Cl)c1 | 24.9% | 2.89% | – | – |
| CN1CCN(c2ccc(NC(=O)c3cc4cc(NS(C)(=O)=O)ccc4n3Cc3ccc(C(F)(F)F)cc3)cc2)CC1 | – | – | – | IC50 (RAW264.7 [3]): 4.91 µM; IC50 (RAW264.7 [4]): 1.97 µM |
| COc1cc(COc2ccc(NC(=O)c3cc4cc([N+](=O)[O-])ccc4[nH]3)cc2Cl)cc(OC)c1 | 29% | 7.67% | – | – |
| CN1CCN(c2ccc(NC(=O)c3cc4cc([N+](=O)[O-])ccc4n3Cc3c(Cl)cccc3Cl)cc2)CC1 | 93.3% | 52.7% | – | – |
| CN1CCN(c2ccc(NC(=O)c3cc4cc([N+](=O)[O-])ccc4n3Cc3ccc(Br)cc3)cc2)CC1 | 93% | 31.1% | – | – |
| COc1ccc2c(c1)c(CC(=O)O)c(C)n2C(=O)c1ccc(Cl)cc1 [INDOMETHACIN] | 53.6% | 24.1% | – | – |
| O=C(NCCc1ccccc1)c1cc2cc([N+](=O)[O-])ccc2[nH]1 | 8.71% | 2.58% | – | – |
| O=C(Nc1ccc(OCc2cc(F)cc(F)c2)cc1)c1cc2cc([N+](=O)[O-])ccc2[nH]1 | 11.2% | – | inactive | – |
| CN1CCN(c2ccc(NC(=O)c3cc4cc([N+](=O)[O-])ccc4n3Cc3cccc(F)c3)cc2)CC1 | 86.4% | 22.8% | – | – |
| Cc1ccc(COc2ccc(NC(=O)c3cc4cc([N+](=O)[O-])ccc4[nH]3)cc2)cc1 | 1.98% | – | inactive | – |
| O=C(Nc1ccc(OCc2ccccc2)c(Cl)c1)c1cc2cc([N+](=O)[O-])ccc2[nH]1 | 21.5% | – | inactive | – |
| Cc1cc2cc(NC(=O)c3cc4cc([N+](=O)[O-])ccc4[nH]3)ccc2[nH]1 | 37% | 7.53% | – | – |
| CCCn1c(-c2c[nH]c3ncccc23)nc2ccc(N3CCN(C)CC3)nc21 | 69.5% | 67.3% | – | inhibition (Mus musculus [5]): Active; Activity (Mus musculus [6]): Non-toxic; Activity (Mus musculus [7]): Active; Activity (Mus musculus [8]): Active; inhibition (Mus musculus [9]): Active; Activity (Mus musculus [10]): Active; Activity (Mus musculus [11]): Active; Activity (Mus musculus [12]): Active; Activity (Mus musculus [13]): Active; Activity (Mus musculus [14]): inactive; Activity (Mus musculus [15]): inactive |
| O=C(Nc1ccc(OCc2cccc(F)c2)cc1)c1cc2cc([N+](=O)[O-])ccc2[nH]1 | 4.42% | – | inactive | – |
| O=C(Nc1ccc(OCc2ccc(C(F)(F)F)cc2)c(Cl)c1)c1cc2cc([N+](=O)[O-])ccc2[nH]1 | 29.2% | – | inactive | – |
| CN1CCN(c2ccc(NC(=O)c3cc4cc([N+](=O)[O-])ccc4n3C)cc2)CC1 | 87.2% | 16% | – | – |
| CC(C)=CCOc1ccc(NC(=O)c2cc3cc([N+](=O)[O-])ccc3[nH]2)cc1 | 56.5% | 38.6% | – | – |
| O=C(Nc1ccc(OCc2c(Cl)cccc2Cl)c(Cl)c1)c1cc2cc([N+](=O)[O-])ccc2[nH]1 | 29.8% | – | inactive | – |
| COc1ccc(COc2ccc(NC(=O)c3cc4cc([N+](=O)[O-])ccc4[nH]3)cc2Cl)cc1 | 24.8% | – | inactive | – |
